Screens deposited in PubChem by The Scripps Research Institute Molecular Screening Center.
In the library only some 0.55% were active in any assay of this set; here they are far more common.
V1R ag counter – counter-screen for oxytocin receptor agonists: human V1a receptor agonists; CHO-V1R cells, Fluo-8 calcium fluorescence, agonist mode; 0% DMSO, 100% 3 nM vasopressin; activation, % at 3 µM; hit rate 0.25% among 320,000;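 active = activation above the mean activation of all tested compounds plus 3 SD, per screening run, cut at about 20% in these data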;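 also: signal is peak over basal fluorescence ratio across a 100 second FLIPR read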
TRPML3 ag – agonists of human TRPML3 channel | Q8TDD5 | HEK293 TRPML3-YFP, Fluo-8 calcium fluorescence; 100% = the carbachol control signal | activation, % at 3 µM | hit rate 0.29% among 220,000;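 active = activation above its plate's cutoff, the mean activation of the plate's test wells plus 3 SD, cut at about 12% in these data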;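 also: 0% = DMSO only wells and 100% = carbachol wells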
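Material: HEK293 cells stably carrying human TRPML3-YFP; compound dosing: single dose, 3 µM final nominal compound, 0.3% DMSO final; incubation: 1-h 37 °C dye load, 5-s basal, 120-s post-compound reads; technique: Fluo-8 intracellular calcium fluorescence, excitation 470-495 nm, emission 515-575 nm; read-out basis: percent activation from peak-to-basal fluorescence ratio, scaled between DMSO and carbachol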
OXTR agonist – activates the human oxytocin receptor. P30559. CHO-OTR cells, Fluo-8 calcium fluorescence; normalized: DMSO 0%, oxytocin 100%. activation, % at 3 µM. hit rate 0.32% among 320,000;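 active = activation above the mean of all tested compounds plus 3 SD, cutoff set per screening run, cut at about 20% in these data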;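 also: peak over basal fluorescence ratio from a 100 s FLIPR kinetic read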
Target sequence (P30559 whole entry, looked up): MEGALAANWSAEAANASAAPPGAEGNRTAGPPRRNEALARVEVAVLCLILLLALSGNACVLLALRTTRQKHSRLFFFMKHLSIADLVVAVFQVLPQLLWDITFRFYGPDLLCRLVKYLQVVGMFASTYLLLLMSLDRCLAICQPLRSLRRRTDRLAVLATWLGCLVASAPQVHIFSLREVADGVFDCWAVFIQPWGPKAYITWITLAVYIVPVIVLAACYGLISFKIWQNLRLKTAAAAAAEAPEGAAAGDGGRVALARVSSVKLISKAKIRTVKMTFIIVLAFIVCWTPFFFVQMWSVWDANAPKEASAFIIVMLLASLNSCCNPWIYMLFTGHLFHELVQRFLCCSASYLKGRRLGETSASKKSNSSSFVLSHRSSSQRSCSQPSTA
zfTRPN1 agonist – zebrafish TRPN1 (NompC) channel agonism. HEK293 zebrafish TRPN1-YFP, Fluo-8 calcium fluorescence; 100% = response to 87 µM carbachol. activation, % at 3 µM. hit rate 0.18% among 220,000. AID 1424;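 active = activation above its plate's cutoff, the mean activation of test wells on that plate plus 3 SD, cut at about 19% in these data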;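 also: 0% = DMSO alone and 100% = 87 µM carbachol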
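Control set: carbachol 87 µM as high control, DMSO as low control; system: HEK293 stable line with zebrafish TRPN1-YFP; read-out: % activation versus carbachol response; detection: intracellular calcium fluorescence with Fluo-8; doses: single test compound dose, 3 µM nominal, 0.3% DMSO; schedule: dye 1 h 37 °C plus 30 min RT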
OXTR potentiate – human OXTR potentiation; CHO-OTR cells, Fluo-8 calcium fluorescence, potentiator mode; 0% = oxytocin EC15, 100% = EC100; AID 2445; activation, % at 3 µM; P30559; hit rate 0.061% among 320,000;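 active = activation above that plate's cutoff, the mean activation of tested compounds plus 3 SD, cut at about 6.6% in these data, passing the limit was not always enough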;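 also: 100% uses oxytocin at 75 nM as the full agonist control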
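System: human OTR in CHO cells; Also added: sub-maximal oxytocin, roughly EC15; Timing: compound 6 min at room temperature before oxytocin, 100 s read; Technique: Fluo-8 intracellular calcium fluorescence, ex 470-495, em 515-575 nm; Controls: oxytocin EC15 low and EC100 high; Replication: singlicate.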
An asterisk follows results filed as active.

How did Oc1ccc(Cl)cc1CNCc1ccc(F)c(F)c1 do in these assays?
V1R ag counter: 15; OXTR agonist: 18; OXTR potentiate: -16

How did CCN(CC)c1ccc2c(c1)OC(N)=C(C#N)C2c1cccnc1 (stereo unspecified) do in these assays?
V1R ag counter: 33*; TRPML3 ag: 8; OXTR agonist: 52*; zfTRPN1 agonist: 12; OXTR potentiate: -12

How did O=c1oc2ccc3ccccc3c2cc1-c1nnc(-c2ccccc2)o1 do in these assays?
V1R ag counter: 0; TRPML3 ag: 1; OXTR agonist: 1; zfTRPN1 agonist: 3; OXTR potentiate: -8

Results for O=C(NCc1nc2ccccc2[nH]1)C1=C[C@H](c2coc3ccccc3c2=O)C[C@H](OCc2ccc(CO)cc2)O1 ?
V1R ag counter: -1; OXTR agonist: -2; OXTR potentiate: -9

Results for CC1(c2ccc(OC(F)F)cc2)NC(=O)N(CC(=O)Nc2cccnc2Cl)C1=O (stereo unspecified) ?
V1R ag counter: 48*; OXTR agonist: 60*; OXTR potentiate: -22

Results for O=C(Cc1ccc(Br)cc1)Nc1ncc([N+](=O)[O-])s1 ?
V1R ag counter: 13; TRPML3 ag: 14*; OXTR agonist: 17; zfTRPN1 agonist: 21*; OXTR potentiate: -19

Results for COc1ccc(S(=O)(=O)N2CCC(C)CC2)cc1OC ?
V1R ag counter: 0; OXTR agonist: 0; OXTR potentiate: -1

How did CCCc1nnc(NC(=O)CN2C(=O)c3ccccc3C2=O)s1 do in these assays?
V1R ag counter: 1; TRPML3 ag: 0; OXTR agonist: 2; zfTRPN1 agonist: 0; OXTR potentiate: -5

Results for CCCCCCCCCCCCCCCCn1cc[n+](C)c1 ?
V1R ag counter: 35*; TRPML3 ag: 0; OXTR agonist: 25*; zfTRPN1 agonist: 1; OXTR potentiate: -20

Results for CCN1/C(=C/C=C/c2oc3ccc(-c4ccccc4)cc3[n+]2CC)Oc2ccc(-c3ccccc3)cc21 ?
V1R ag counter: 761*; TRPML3 ag: 326*; OXTR agonist: 662*; zfTRPN1 agonist: 777*; OXTR potentiate: -10

Results for N#C/C(=C\c1ccc(N2CCCCC2)o1)C(=O)Nc1cccc(Br)c1 ?
V1R ag counter: 199*; TRPML3 ag: 14*; OXTR agonist: 187*; zfTRPN1 agonist: 20*; OXTR potentiate: -21

What do the screens show for `CC1(c2ccc(OC(F)F)cc2)NC(=O)N(CC(=O)Nc2ccc(N3CCCCC3)cc2)C1=O` (stereo unspecified)?
V1R ag counter: 27*; OXTR agonist: 27*; OXTR potentiate: -21

How did Cc1ccc(N=Cc2sc(O)c3ccccc23)cc1 do in these assays?
V1R ag counter: 37*; TRPML3 ag: 8; OXTR agonist: 29*; zfTRPN1 agonist: 13; OXTR potentiate: -14

How did Cc1ccc(N2C(=O)c3ccc(C(=O)N4CCN(Cc5ccccc5)CC4)cc3C2=O)cc1 do in these assays?
V1R ag counter: 40*; TRPML3 ag: 3; OXTR agonist: 30*; zfTRPN1 agonist: 9; OXTR potentiate: -10

How did Cc1cc(/C=C2/C(=N)N3C(=NC2=O)SN=C3S(C)(=O)=O)c(C)n1-c1ccc(F)cc1 do in these assays?
V1R ag counter: 2; TRPML3 ag: 0; OXTR agonist: 2; zfTRPN1 agonist: 1; OXTR potentiate: -13

Results for Cc1ccc(S(=O)(=O)N/N=C/c2ccc(OC3CSC3)cc2)cc1 ?
V1R ag counter: 40*; TRPML3 ag: 13*; OXTR agonist: 24*; zfTRPN1 agonist: 20*; OXTR potentiate: -29

How did CCOC(=O)Cc1csc(NC(=O)COc2ccc(N(C)S(=O)(=O)c3ccc(C)cc3)cc2)n1 do in these assays?
V1R ag counter: 5; TRPML3 ag: 5; OXTR agonist: 5; zfTRPN1 agonist: 3; OXTR potentiate: -25

How did O=C(Nc1ccccn1)c1ccc2c(c1)S(=O)(=O)c1ccccc1C2=O do in these assays?
V1R ag counter: 0; TRPML3 ag: 1; OXTR agonist: 2; zfTRPN1 agonist: 2; OXTR potentiate: -6

How did CC(=O)Nc1sc2c(c1-c1nc3ccccc3s1)CCN(C(C)C)C2 do in these assays?
V1R ag counter: 1; TRPML3 ag: 9; OXTR agonist: 1; zfTRPN1 agonist: 24*; OXTR potentiate: -3

How did CC(=O)OCCn1c(C)[n+](CCOC(C)=O)c2cc(Cl)c(Cl)cc21 do in these assays?
V1R ag counter: 2; TRPML3 ag: 0; OXTR agonist: 1; zfTRPN1 agonist: 0; OXTR potentiate: 9

How did COc1cc(/C=C2\SC(=Nc3ccccc3)NC2=O)cc(Cl)c1O do in these assays?
V1R ag counter: 70*; OXTR agonist: 89*; OXTR potentiate: -11

Results for CCCCN(CCO)c1ncnc2sc(-c3ccccc3)cc12 ?
V1R ag counter: -1; OXTR agonist: -1; OXTR potentiate: -13

Results for N#C/C(=N\Nc1ccc(Cl)c(Cl)c1)C(=O)C1CC1 ?
V1R ag counter: 10; TRPML3 ag: 8; OXTR agonist: 12; zfTRPN1 agonist: 20*; OXTR potentiate: -22

How did OCCNCc1c(OCc2ccc(Cl)cc2)ccc2ccccc12 do in these assays?
V1R ag counter: 30*; OXTR agonist: 30*; OXTR potentiate: -20

Results for Cc1csc(SCC(=O)N(C)c2c(N)n(Cc3ccccc3)c(=O)[nH]c2=O)n1 ?
V1R ag counter: 0; TRPML3 ag: 1; OXTR agonist: 0; zfTRPN1 agonist: 2; OXTR potentiate: 0

What do the screens show for `COc1ccc(C(OCC(O)CNCCc2ccc(S(N)(=O)=O)cc2)c2ccc(OC)cc2)cc1` (stereo unspecified)?
V1R ag counter: 0; OXTR agonist: 2; OXTR potentiate: -12

Results for N#C/C(=C\c1ccncc1)c1nc2ccccc2[nH]1 ?
TRPML3 ag: 1; zfTRPN1 agonist: 0

How did O=C1/C(=C/c2ccc(N3CCCC3)cc2)NC(=S)N1C1CC1 do in these assays?
V1R ag counter: 84*; TRPML3 ag: 7; OXTR agonist: 115*; zfTRPN1 agonist: 9; OXTR potentiate: -15

Results for CCOC(=O)c1sc(NC(=O)c2ccc(Cl)s2)cc1C ?
V1R ag counter: 1; TRPML3 ag: 1; OXTR agonist: 2; zfTRPN1 agonist: 1; OXTR potentiate: -1

Results for O=C1c2cccc3c(O)ccc(c23)C(=O)N1Cc1ccco1 ?
TRPML3 ag: 38*; zfTRPN1 agonist: 79*

What do the screens show for `COc1ccc2[nH]c3c(NCCC4=CCCCC4)ncnc3c2c1`?
TRPML3 ag: 9; zfTRPN1 agonist: 20*

Results for COc1ccccc1-n1c(=O)oc2ccc(Cl)cc2c1=O ?
V1R ag counter: 12; TRPML3 ag: 12*; OXTR agonist: 12; zfTRPN1 agonist: 24*; OXTR potentiate: -20
